Here are results for 13 compounds from ChEMBL document CHEMBL1140479, “NO donors. Part 16: investigations on structure-activity relationships of organic mononitrates reveal 2-nitrooxyethylammoniumnitrate as a high potent vasodilator” (Bioorg Med Chem Lett, 2007).

The assay in a line: Vasodilatory effect in pig pulmonary artery assessed as inhibition of PGF2-alpha-induced contraction. It counts as functional, tissue-based, Sus scrofa. The settings on record: for pD2: Sus scrofa. A digest of the protocol:
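Porcine lungs from slaughterhouse; small pulmonary artery branches cut into rings (2–3 mm long, 1.5–2 mm diameter), tension measured in organ baths. Rings precontracted with PGF2α; test compounds added cumulatively at contraction plateau (up to 1 mM), DMSO as solvent. Endothelium checked by 10 nM bradykinin relaxation; denuded rings by gentle rubbing, pretreated with 0.2 mM L-NAME. Potency expressed as pD2.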

Broadly, the EC50 is the concentration that produces a half-maximal response. Take `NCCO[N+](=O)[O-]` [AMINOETHYL NITRATE]: the EC50 was found to be 0.0315 µM and the pD2 stood at 7.5.

As to `CC(O[N+](=O)[O-])C(=O)c1ccccc1` (stereo unspecified), the EC50 turned out to be 1.54 µM and the pD2 came to 5.81.

Turning to `O=[N+]([O-])OCCS(=O)(=O)O`, the EC50 was found to be 33.5 µM and the pD2 was 4.48.

On to `O=[N+]([O-])OCc1ccccc1`, for which the EC50 worked out at 0.412 µM and the pD2 is 6.34.

For the compound `COC(=O)CCO[N+](=O)[O-]`, the EC50 worked out at 1.03 µM and the pD2 amounted to 5.99.

`O=[N+]([O-])OCC(CO[N+](=O)[O-])O[N+](=O)[O-]` [NITROGLYCERIN]: the EC50 is 0.0356 µM and the pD2 came to 7.44.

As for `CC(C)CO[N+](=O)[O-]`, the EC50 worked out at 87.7 µM and the pD2 amounted to 4.01.

Turning to `O=[N+]([O-])OC1COC2C(O)COC12` (stereo unspecified), the EC50 was 33.2 µM and the pD2 is 4.48.

Turning to `O=[N+]([O-])O[C@H]1CO[C@H]2[C@@H]1OC[C@H]2O[N+](=O)[O-]` [ISOSORBIDE DINITRATE], the EC50 was determined as 0.424 µM and the pD2 stood at 6.37.

As for `CC(C)(CO[N+](=O)[O-])C(=O)O`, the EC50 was 14.7 µM and the pD2 amounted to 4.83.

As for `O=C(O)CCO[N+](=O)[O-]`, the EC50 was 9.56 µM and the pD2 is 5.02.

Take `O=[N+]([O-])OCC(CO)(CO)CO` [PENTAERYTHRITYL MONONITRATE]: the EC50 amounted to 72.5 µM and the pD2 is 4.14.

Turning to `CCCCO[N+](=O)[O-]`, the EC50 worked out at 141 µM and the pD2 came to 3.85.
